Measurements as given in ChEMBL document CHEMBL4706579, “Novel quinazolinone inhibitors of the Pseudomonas aeruginosa quorum sensing transcriptional regulator PqsR” (Eur J Med Chem, 2020).
Calls of active or inactive are those of the source. The calls are words filed in the database; no cut-off is given here.

Tests used:
[1] = target: T1, Transcriptional regulator MvfR (Pseudomonas aeruginosa PA14) (UniProt A0A072ZLE6); assay: Inhibition of PqsR in Pseudomonas aeruginosa PAO1 L harboring mCTX:PpqsA-lux fusion protein assessed as remaining enzyme activity at 10 uM and measured every 30 mins for 24 hrs by spot test relative to control
T1 sequence (whole entry): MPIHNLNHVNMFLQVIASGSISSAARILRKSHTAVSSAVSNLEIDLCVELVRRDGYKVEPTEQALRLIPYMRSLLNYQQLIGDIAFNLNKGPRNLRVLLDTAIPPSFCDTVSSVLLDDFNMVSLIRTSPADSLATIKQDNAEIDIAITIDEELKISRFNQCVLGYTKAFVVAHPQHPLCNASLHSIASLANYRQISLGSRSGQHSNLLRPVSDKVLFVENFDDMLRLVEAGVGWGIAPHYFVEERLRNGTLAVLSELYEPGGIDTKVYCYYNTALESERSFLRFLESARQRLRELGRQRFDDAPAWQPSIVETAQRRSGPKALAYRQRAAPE
How it was run: (§1)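 Chromosomal mCTX:PpqsA-lux reporter strain in LB, overnight culture (OD600 2.0–3.0) diluted to OD600 0.02 and mixed 1:1 with compound, final 10 μM, at least triplicate wells. Run at 37 °C for 24 h, with OD600 and luminescence read every 30 min. Luminescence/OD600 taken at the luminescence peak (8–9 h) and normalised to the 0.1% DMSO control (100%).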

[2] = target: T1, Transcriptional regulator MvfR (Pseudomonas aeruginosa PA14); assay: Inhibition of PqsR in Pseudomonas aeruginosa PA14 harboring mCTX:PpqsA-lux fusion assessed as remaining activity at 10 uM incubated for 24 hrs by spot test relative to control; how it was run: as §1
[3] = target: T2, Transcriptional regulator MvfR (Pseudomonas aeruginosa PA14, UniProt A0A072ZLE6); assay: Inhibition of PqsR in Pseudomonas aeruginosa PAO1 L harboring mCTX:PpqsA-lux fusion protein measured every 30 mins for 24 hrs by luminescence reporter gene assay
T2 sequence (A0A072ZLE6 whole entry): T1 sequence (whole entry)
How it was run: (§2)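 Chromosomal mCTX:PpqsA-lux reporter strain grown overnight to OD600 2.0–3.0, diluted in LB to OD600 0.02 and mixed 1:1 with compound in LB. Ten […] serial concentrations, final 31.6 μM to 1 nM, in triplicate. Run at 37 °C for 24 h with OD600 and luminescence read every 30 min. IC50 from log concentration vs RLU/OD600 at the luminescence peak (8–9 h).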

[4] = target: T2, Transcriptional regulator MvfR; assay: Inhibition of PqsR in Pseudomonas aeruginosa PA14 harboring mCTX:PpqsA-lux fusion protein measured every 30 mins for 24 hrs by luminescence reporter gene assay; how it was run: as §2
Pseudomonas aeruginosa = assay: Bactericidal activity against Pseudomonas aeruginosa PAO1 L assessed as inhibition of bacterial growth; type: functional, organism-based
A549 = assay: Cytotoxicity against human A549 cells assessed as reduction in cell viability at 0.1 to 100 uM after 16 hrs by Alamar blue assay; type: cell-based; conditions: a549, 16 h, dose 0.1-100 µM
How it was run: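 A549 lung epithelial cells kept in DMEM with 10% FBS and 1% penicillin-streptomycin at 37 °C, 5% CO2. Trypsinised at 80% confluence, resuspended in DMEM-F12, seeded at 10,000 cells/well, left 16 h. Compound added (0.1–100 μM), 16 h further incubation. Alamar blue for 5 h, fluorescence ex 510/em 590 nm, normalised to untreated cells.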

[5] = system: Pseudomonas aeruginosa PA14 PqsR; assay: Therapeutic index, ratio of cytotoxicity against human A549 cells to IC50 for inhibition of Pseudomonas aeruginosa PA14 PqsR; type: toxicity, cell-based; conditions: read-out: TI
[6] = Solubility of the compound in test buffer at >100 uM; type: physicochemical
[7] = target: T1, Transcriptional regulator MvfR (Pseudomonas aeruginosa PA14); assay: Inhibition of Pseudomonas aeruginosa PAO1-L PqsR assessed as reduction in pyocyanin production by measuring pyocyanin level at 3 times IC50 incubated for 16 hrs; set-up: scale not given: the % may be the effect or the level left
[8] = target: T1, Transcriptional regulator MvfR (Pseudomonas aeruginosa PA14); assay: Inhibition of PqsR in Pseudomonas aeruginosa PAO1 L harboring mCTX:PpqsA-lux fusion at 10 uM and measured every 30 mins for 24 hrs by spot test; how it was run: as §1

| SMILES | Activity [1] [%] | Activity [2] [%] | IC50 [3] [µM] | IC50 [4] [µM] | Activity (Pseudomonas aeruginosa) | also measured |
| --- | --- | --- | --- | --- | --- | --- |
| COCCNc1nc(Cn2cnc3ccc(Cl)cc3c2=O)cs1 | 85 | > 50 |  |  |  |  |
| CC(C)(C)c1nc(Cn2cnc3ccc(Cl)cc3c2=O)cs1 |  |  | 0.397 | 0.65 | inactive |  |
| O=c1c2cc(Cl)ccc2ncn1Cc1csc(-c2ccco2)n1 |  |  | 1.33 | 1.31 | inactive |  |
| CCCCCc1nc(Cn2cnc3ccc(Cl)cc3c2=O)cs1 |  |  | 0.313 | 0.342 | inactive | Activity (A549): Non-Toxic; selectivity ratio [5]: > 292; solubility [6]: Insoluble; Activity [7]: 23% |
| CC(C)CCc1nc(Cn2cnc3ccc(Cl)cc3c2=O)cs1 |  |  | 1.36 | 0.683 | inactive |  |
| CC(C)c1ncc(Cn2cnc3ccc(Cl)cc3c2=O)s1 | 65 | > 50 |  |  |  |  |
| N#CCc1nc(Cn2cnc3ccc(Cl)cc3c2=O)cs1 | 104 | > 50 |  |  |  |  |
| CCCCNc1nc(Cn2cnc3ccc(Cl)cc3c2=O)cs1 |  | > 50 | 3.54 |  | inactive |  |
| CCCCCc1nc(Cn2cnc3cc(Cl)ccc3c2=O)cs1 | 106 | > 50 |  |  |  |  |
| COCCNc1ncc(Cn2cnc3ccc(Cl)cc3c2=O)s1 | 85 | > 50 |  |  |  |  |
| CN(CCO)c1ncc(Cn2cnc3ccc(Cl)cc3c2=O)s1 | 101 | > 50 |  |  |  |  |
| CC(C)(C)c1nc(Cn2cnc3cc(Cl)ccc3c2=O)cs1 |  | > 50 | 2.94 |  | inactive |  |
| CC1CCN(c2ncc(Cn3cnc4ccc(Cl)cc4c3=O)s2)CC1 | 72 | > 50 |  |  |  |  |
| CCc1nc(Cn2cnc3ccc(Cl)cc3c2=O)cs1 | 79 | > 50 |  |  |  |  |
| O=c1c2cc(Cl)ccc2ncn1Cc1csc(-c2ccc([N+](=O)[O-])cc2)n1 | 89 | > 50 |  |  |  |  |
| CCCC(C)c1nc(Cn2cnc3ccc(Cl)cc3c2=O)cs1 (configuration not stated) |  |  | 1.11 | 0.646 | inactive |  |

| SMILES | Activity [1] [%] | Activity [2] [%] | IC50 [3] [µM] | IC50 [4] [µM] | Activity (Pseudomonas aeruginosa) | also measured |
| --- | --- | --- | --- | --- | --- | --- |
| O=c1c2cc(Cl)ccc2ncn1Cc1csc(/C=C/c2ccco2)n1 |  |  | 2.05 | 2.92 | inactive |  |
| O=c1c2cc(Cl)ccc2ncn1Cc1csc(-c2ccccc2)n1 |  |  | 0.244 | 0.123 | inactive |  |
| O=c1c2cc(Cl)ccc2ncn1Cc1cnc(NC2CCCCC2)s1 | 83 | > 50 |  |  |  |  |
| Cc1nc(Cn2cnc3ccc(Cl)cc3c2=O)cs1 | 83 | > 50 |  |  |  |  |
| NC(N)=Nc1nc(Cn2cnc3ccc(Cl)cc3c2=O)cs1 | 108 | > 50 |  |  |  |  |
| CC(C)c1nc(Cn2cnc3ccc(Cl)cc3c2=O)cs1 |  |  | 1.05 | 1.58 | inactive |  |
| CC(C)c1noc(Cn2cnc3ccc(Cl)cc3c2=O)n1 |  |  |  |  |  | inhibition [8]: inactive |
| CCCCNc1ncc(Cn2cnc3ccc(Cl)cc3c2=O)s1 | 67 | > 50 |  |  |  |  |
| CCCCCCc1nc(Cn2cnc3ccc(Cl)cc3c2=O)cs1 |  |  | 0.298 | 0.265 | inactive | Activity (A549): Non-Toxic; selectivity ratio [5]: > 377; solubility [6]: Insoluble; Activity [7]: 36% |
| CCC(C)Cc1nc(Cn2cnc3ccc(Cl)cc3c2=O)cs1 (configuration not stated) |  |  | 1.57 | 0.639 | inactive |  |
| CCCCc1nc(Cn2cnc3ccc(Cl)cc3c2=O)cs1 |  |  | 1.56 | 1.72 | inactive |  |
| CC(C)c1nc(Cn2cnc3cc(F)ccc3c2=O)cs1 |  |  | 13.2 |  |  |  |
| O=c1c2cc(Cl)ccc2ncn1Cc1cnc(Cl)s1 | 95 | > 50 |  |  |  |  |
| CC(C)Cc1nc(Cn2cnc3ccc(Cl)cc3c2=O)cs1 |  |  | 1.22 | 1.33 | inactive |  |
| O=c1c2cc(Cl)ccc2ncn1Cc1csc(C(F)(F)F)n1 | 52 | > 50 |  |  |  |  |
